Assay results reported in ChEMBL document CHEMBL3616459, “Antimicrobial peptides with potential for biofilm eradication: synthesis and structure activity relationship studies of battacin peptides” (J Med Chem, 2015).
≈ marks a conversion by molar mass, not a printed value. Calls of active or inactive are those of the source. The calls are words filed in the database; no cut-off is given here. Non-standard residues stand in square brackets, D forms with d. Residues, ends and D or L forms follow the SMILES beside them. ξ: configuration not given here. *: point of attachment. Hexanoyl(4ξ-Me) = CCC(C)CCC(=O)*; dDab = NCC[C@@H](N)C(=O)O; Dab = NCC[C@H](N)C(=O)O

Tests used:
Erwinia amylovora [1] = assay: Bactericidal activity against Erwinia amylovora 1501 at MIC […] by time-kill assay; format: functional, organism-based
Staphylococcus aureus [2] = assay: Antimicrobial activity against Staphylococcus aureus after 24 hrs by spectrophotometry; format: functional
Summary of the method: (§1)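 Broth microdilution in Luria broth. Overnight culture from a single colony, grown at 28 °C (Ea1501, Psa) or 37 °C (E. coli, S. aureus), adjusted to OD600 0.6. Peptide dissolved in LB with 0.5% acetic acid as a dilution series; 50 μL peptide plus 50 μL culture per well, triplicates.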

Pseudomonas aeruginosa [3] = assay: Bactericidal activity against Pseudomonas aeruginosa by time-kill assay; format: functional, organism-based
Summary of the method: (§2)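 Time-kill assay. Overnight culture diluted in LB to mid-log phase, 10^5–10^8 CFU/mL; 100 μL added to 10 mL peptide in LB at 1×, 2×, 4× and 20× MIC. Incubated with shaking at 100 rpm, at 28 °C (Ea1501, Psa) or 37 °C (E. coli, P. aeruginosa, S. aureus). Samples at 0, 0.5, 1, 3, 6, 9 and 24 h serially diluted in 0.9% saline and plated; colonies counted after 24 h. Run in duplicate. Bactericidal means ≥2-log10 CFU/mL drop versus the no-antibiotic control.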

Escherichia coli [4] = assay: Antimicrobial activity against Escherichia coli after 24 hrs by spectrophotometry; format: functional; summary of the method: as §1
Staphylococcus aureus [5] = assay: Bactericidal activity against Staphylococcus aureus at 4 to 20 times MIC after 24 hrs by time-kill assay; format: functional, organism-based; summary of the method: as §2
[6] = Antimicrobial activity against Pseudomonas syringae pv. actinidiae 16027 after 24 hrs by spectrophotometry; format: functional; conditions: Pseudomonas syringae, 16027, 24 h; summary of the method: as §1
Staphylococcus aureus [7] = assay: Ratio of gentamycin MIC to compound MIC for Staphylococcus aureus after 24 hrs by spectrophotometry; format: functional
Staphylococcus aureus [8] = assay: Bactericidal activity against Staphylococcus aureus at 4 to 20 times MIC after 3 hrs by time-kill assay; format: functional, organism-based; summary of the method: as §2
Staphylococcus aureus [9] = assay: Bactericidal activity against Staphylococcus aureus at 1 to 2 times MIC after 24 hrs by time-kill assay; format: functional, organism-based; summary of the method: as §2
Staphylococcus aureus [10] = assay: Antimicrobial activity against Staphylococcus aureus preformed biofilms at 10 to 25 uM after 48 hrs; format: functional, organism-based
Pseudomonas aeruginosa [11] = assay: Antimicrobial activity against Pseudomonas aeruginosa assessed as perturbed cell membrane at 2 times MIC measured after 24 hrs by scanning electron microscopy; format: functional, organism-based
Summary of the method: (§3)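 Bacteria grown to OD600 0.3 in LB on glass slides for 24 h, then washed with 10 mM sodium phosphate pH 7.4. Treated 20 min with peptide in LB at twice the upper limit of its MIC, washed, and fixed in 4% glutaraldehyde 1 h. Dehydrated through graded ethanol, dried at 60 °C, platinum coated, and imaged by SEM at 10 kV.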

Erwinia amylovora [12] = assay: Antimicrobial activity against streptomycin-resistant Erwinia amylovora after 24 hrs by spectrophotometry; format: functional
Summary of the method: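 Broth microdilution in Luria broth; overnight culture grown at 28 °C, adjusted to OD600 0.6, mixed 1:1 with a dilution series of peptide prepared in LB containing 0.5% acetic acid. Three replicates per concentration.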

Pseudomonas syringae [13] = assay: Bactericidal activity against Pseudomonas syringae pv. actinidiae 16027 at 4 times MIC up to 6 hrs by time-kill assay; format: functional, organism-based; summary of the method: as §2
Pseudomonas aeruginosa [14] = assay: Antimicrobial activity against Pseudomonas aeruginosa assessed as outer membrane permeability at 0.5 to 100 uM measured after 1 min by N-phenylnaphthylamine uptake assay; format: functional, organism-based
Summary of the method: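 Cells grown overnight in LB at 37 °C, then regrown to OD600 0.5, washed thrice and resuspended to OD600 0.5 in 10 mM phosphate buffer pH 7.0. Peptide (30 μL, 0.5–100 μM) added to 2.94 mL suspension, with NPN at 10 μM final. Fluorescence read at ex 350/em 420 nm, triplicate readings averaged.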

[15] = tested on: Pseudomonas syringae pv. actinidiae; assay: Antimicrobial activity against Pseudomonas syringae pv. actinidiae 16027 preformed biofilms after 48 hrs by crystal violet staining-based microscopy; format: functional
Summary of the method: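 Psa16027 biofilms formed 48 h without peptide, then washed. 100 μL of peptide (1, 5 or 50 μM) in LB, or LB alone, added and incubated a further 24 h at 28 °C. Crystal violet staining followed, with A560 estimation of biofilm mass and microscopy.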

Staphylococcus aureus [16] = assay: Bactericidal activity against Staphylococcus aureus at 1 to 2 times MIC after 6 hrs by time-kill assay; format: functional, organism-based; summary of the method: as §2
Pseudomonas syringae [17] = assay: Bactericidal activity against Pseudomonas syringae pv. actinidiae 16027 at 1 to 20 times MIC after 24 hrs by time-kill assay; format: functional, organism-based; summary of the method: as §2
Escherichia coli [18] = assay: Bactericidal activity against Escherichia coli assessed as reduction in bacterial count at 20 times MIC up to 3 hrs by time-kill assay relative to control; format: functional; summary of the method: as §2
Escherichia coli [19] = assay: Bactericidal activity against Escherichia coli assessed as reduction in bacterial count at 2 to 4 times MIC up to 9 hrs by time-kill assay relative to control; format: functional; summary of the method: as §2
Escherichia coli [20] = assay: Antimicrobial activity against Escherichia coli assessed as complete cell lysis at 2 times MIC measured after 24 hrs by scanning electron microscopy; format: functional, organism-based; summary of the method: as §3
Erwinia amylovora [21] = assay: Antimicrobial activity against Erwinia amylovora 1501 after 24 hrs by spectrophotometry; format: functional; conditions: Erwinia amylovora, 1501, 24 h; summary of the method: as §1
Pseudomonas aeruginosa [22] = assay: Bactericidal activity against Pseudomonas aeruginosa at 20 times MIC after 9 hrs by time-kill assay relative to control; format: functional, organism-based; summary of the method: as §2
Erwinia amylovora [23] = assay: Bactericidal activity against Erwinia amylovora 1501 by time-kill assay; format: functional, organism-based; summary of the method: as §2
Escherichia coli [24] = assay: Bactericidal activity against Escherichia coli by time-kill assay; format: functional, organism-based; summary of the method: as §2
Staphylococcus aureus [25] = assay: Inhibition of Staphylococcus aureus biofilm formation at 10 to 25 uM after 48 hrs; format: functional, organism-based
Summary of the method: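 P. aeruginosa or S. aureus biofilms grown 48 h on coverslips in 12-well plates, with peptide added at inoculation at 5, 10, 25, 50 or 100 μM. Coverslips rinsed, dried at 50 °C and stained with BacLight (SYTO 9/propidium iodide) for 25 min in the dark at room temperature. Examined by fluorescence microscopy at 1000×.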

Staphylococcus aureus [26] = assay: Antimicrobial activity against Staphylococcus aureus assessed as complete cell lysis at 2 times MIC […]; format: functional, organism-based
Pseudomonas syringae [27] = assay: Bactericidal activity against Pseudomonas syringae pv. actinidiae 16027 at 1 to 2 times MIC after 9 hrs by time-kill assay; format: functional, organism-based; summary of the method: as §2
Pseudomonas syringae [28] = assay: Bactericidal activity against Pseudomonas syringae pv. actinidiae 16027 at 20 times MIC up to 1 hr by time-kill assay; format: functional, organism-based; summary of the method: as §2
Pseudomonas syringae [29] = assay: Inhibition of Pseudomonas syringae pv. actinidiae 16027 biofilm formation at 5 uM after 48 hrs; format: functional
Summary of the method: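 Psa16027 overnight culture (OD600 0.3) grown at 28 °C in LB. 50 μL peptide in LB (1–100 μM) plus 50 μL diluted culture, triplicates, incubated 48 h at 28 °C at 50 rpm. Wells stained with 1% crystal violet for 5 min and washed; stain solubilized in 96% ethanol and A560 read as biofilm mass. For imaging, 12-well plates were used and stained biofilms viewed at 400×.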

Staphylococcus aureus [30] = assay: Bactericidal activity against Staphylococcus aureus by time-kill assay; format: functional, organism-based; summary of the method: as §2
Pseudomonas aeruginosa [31] = assay: Antimicrobial activity against Pseudomonas aeruginosa after 24 hrs by spectrophotometry; format: functional
Pseudomonas aeruginosa [32] = assay: Bactericidal activity against Pseudomonas aeruginosa assessed as reduction in bacterial count at 2 to 4 times MIC after 24 hrs by time-kill assay relative to control; format: functional; summary of the method: as §2
Erwinia amylovora [33] = assay: Bactericidal activity against Erwinia amylovora 1501 at 2 to 20 times MIC up to 6 hrs by time-kill assay; format: functional, organism-based; summary of the method: as §2

Question: For `CCC(C)CCC(=O)N[C@H](CCN)C(=O)N[C@@H](CCN)C(=O)N[C@@H](CCN)C(=O)N[C@@H](CC(C)C)C(=O)N[C@H](Cc1ccccc1)C(=O)N[C@@H](CCN)C(=O)N[C@@H](CCN)C(=O)N[C@@H](CC(C)C)C(N)=O` (stereo partly drawn) ({Hexanoyl(4ξ-Me)}-[dDab][Dab][Dab]L[dF][Dab][Dab]L-NH2), which Activity (Erwinia amylovora [1]) is on record?
Answer: Its Activity is “inactive”.

Question: And the MIC (Staphylococcus aureus [2])?
Answer: Its MIC is 1 µM (≈ 1 µg/mL).

Question: What about the Activity (Pseudomonas aeruginosa [3]) of the same compound?
Answer: Its Activity is “Dose-dependent effect”.

Question: And the MIC (Escherichia coli [4])?
Answer: Its MIC is 2.5 µM (≈ 2.51 µg/mL).

Question: What about the Activity (Staphylococcus aureus [5]) of the same compound?
Answer: Its Activity is “Active”.

Question: And the MIC [6]?
Answer: The MIC was 1 µM (≈ 1 µg/mL).

Question: What about the Ratio (Staphylococcus aureus [7]) of the same compound?
Answer: Its Ratio is 2.

Question: And the Activity (Staphylococcus aureus [8])?
Answer: The Activity was “Active”.

Question: And the Activity (Staphylococcus aureus [9])?
Answer: The Activity was “Active”.

Question: What about the Activity (Staphylococcus aureus [10]) of the same compound?
Answer: Its Activity is “Active”.

Question: And the Activity (Pseudomonas aeruginosa [11])?
Answer: The Activity was “Active”.

Question: What about the MIC (Erwinia amylovora [12]) of the same compound?
Answer: The MIC was 5 µM (≈ 5.02 µg/mL).

Question: What about the Activity (Pseudomonas syringae [13]) of the same compound?
Answer: Its Activity is “Active”.

Question: And the Activity (Pseudomonas aeruginosa [14])?
Answer: The Activity was “Active”.

Question: What about the Activity [15] of the same compound?
Answer: Its Activity is “Active”.

Question: And the Activity (Staphylococcus aureus [16])?
Answer: The Activity was “Active”.

Question: And the Activity (Pseudomonas syringae [17])?
Answer: The Activity was “inactive”.

Question: And the Activity (Escherichia coli [18])?
Answer: The Activity was greater than 3 deltalog10CFU/ml.

Question: And the Activity (Escherichia coli [19])?
Answer: Its Activity is greater than 3 deltalog10CFU/ml.

Question: What about the Activity (Escherichia coli [20]) of the same compound?
Answer: Its Activity is “Active”.

Question: And the MIC (Erwinia amylovora [21])?
Answer: The MIC was 2.5 µM (≈ 2.51 µg/mL).

Question: What about the Activity (Pseudomonas aeruginosa [22]) of the same compound?
Answer: The Activity was “Active”.

Question: What about the Activity (Erwinia amylovora [23]) of the same compound?
Answer: The Activity was “Dose-dependent effect”.

Question: And the Activity (Escherichia coli [24])?
Answer: The Activity was “Dose-dependent effect”.

Question: What about the inhibition (Staphylococcus aureus [25]) of the same compound?
Answer: Its inhibition is “Active”.

Question: And the Activity (Staphylococcus aureus [26])?
Answer: The Activity was “Active”.

Question: And the Activity (Pseudomonas syringae [27])?
Answer: Its Activity is “Active”.

Question: And the Activity (Pseudomonas syringae [28])?
Answer: Its Activity is “Active”.

Question: What about the inhibition (Pseudomonas syringae [29]) of the same compound?
Answer: The inhibition was “Active”.

Question: What about the Activity (Staphylococcus aureus [30]) of the same compound?
Answer: The Activity was “Dose-dependent effect”.

Question: What about the MIC (Pseudomonas aeruginosa [31]) of the same compound?
Answer: The MIC was 1 µM (≈ 1 µg/mL).

Question: What about the Activity (Pseudomonas aeruginosa [32]) of the same compound?
Answer: The Activity was greater than 2 deltalog10CFU/ml.

Question: What about the Activity (Erwinia amylovora [33]) of the same compound?
Answer: Its Activity is “Active”.
